Reference: PubChem BioAssay
The source made the active and inactive calls.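 Rule for the calls, unless noted: active = viability at or under a set limit in both replicates, limit being median viability minus 3 SD (cut at about 48% in these data, passing the limit was not always enough); inconclusive = at or under the limit in just one replicate; inactive = at or above the limit in both replicates.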

Columns and labels:
[1] = Her2 expression decrease, cell viability multiplex – SKBR3 breast tumor cells, AlphaScreen, ATP viability, primary screen (AID 461;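 active = Her2 level under about 52% in both replicate screens, with viability over 70% of control, limit read from the data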;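 for Her2 level: lower value means less Her2 protein in the cells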;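 for viability: percent of carrier control wells set as 100% viability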); details: SKBR3 Her2 protein level, 18-24 h, measured here: SKBR3 viability, ATP luminescence, at 10 µM
[2] = target: Receptor tyrosine-protein kinase erbB-2 (Homo sapiens) (UniProt P04626); assay: as above; details: 18-24 h, at 10 µM, stronger effect = lower value
Sequence of Receptor tyrosine-protein kinase erbB-2 (Homo sapiens) (P04626 whole entry, looked up): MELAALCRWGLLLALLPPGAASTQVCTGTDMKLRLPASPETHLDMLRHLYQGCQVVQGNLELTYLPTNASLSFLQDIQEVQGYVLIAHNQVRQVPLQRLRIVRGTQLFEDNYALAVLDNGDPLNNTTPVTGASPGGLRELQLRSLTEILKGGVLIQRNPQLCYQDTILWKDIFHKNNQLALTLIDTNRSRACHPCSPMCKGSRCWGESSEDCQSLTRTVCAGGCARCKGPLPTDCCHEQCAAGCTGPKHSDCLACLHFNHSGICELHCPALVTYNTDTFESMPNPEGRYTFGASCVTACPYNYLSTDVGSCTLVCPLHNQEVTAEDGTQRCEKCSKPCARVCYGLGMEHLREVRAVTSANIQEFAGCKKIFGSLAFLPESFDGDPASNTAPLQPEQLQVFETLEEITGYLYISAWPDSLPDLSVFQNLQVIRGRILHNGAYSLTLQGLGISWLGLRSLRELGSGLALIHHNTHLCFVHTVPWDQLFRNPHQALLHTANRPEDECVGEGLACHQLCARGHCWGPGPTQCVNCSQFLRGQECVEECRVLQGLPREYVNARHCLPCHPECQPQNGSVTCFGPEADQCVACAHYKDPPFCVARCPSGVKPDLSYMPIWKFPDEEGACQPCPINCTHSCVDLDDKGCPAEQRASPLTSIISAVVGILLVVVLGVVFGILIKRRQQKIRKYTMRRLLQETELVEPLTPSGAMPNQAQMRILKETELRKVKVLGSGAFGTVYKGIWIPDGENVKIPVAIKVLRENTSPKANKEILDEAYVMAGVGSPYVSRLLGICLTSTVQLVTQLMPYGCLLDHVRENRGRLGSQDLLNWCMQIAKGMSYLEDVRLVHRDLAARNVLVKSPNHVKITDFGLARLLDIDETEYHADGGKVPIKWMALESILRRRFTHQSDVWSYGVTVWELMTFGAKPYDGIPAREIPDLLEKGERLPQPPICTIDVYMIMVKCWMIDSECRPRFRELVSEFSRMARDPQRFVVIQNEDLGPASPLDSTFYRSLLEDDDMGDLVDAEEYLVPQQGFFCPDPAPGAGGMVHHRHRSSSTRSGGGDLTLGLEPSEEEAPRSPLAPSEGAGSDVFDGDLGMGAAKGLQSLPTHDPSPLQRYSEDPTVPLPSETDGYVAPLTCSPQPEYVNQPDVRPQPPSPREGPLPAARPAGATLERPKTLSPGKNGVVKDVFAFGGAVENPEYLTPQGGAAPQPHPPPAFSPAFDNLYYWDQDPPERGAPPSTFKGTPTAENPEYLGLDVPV

[3] = reduced viability of SK-BR-3 breast cancer cells – cell-based, 24 h, human, pilot screen (AID 572;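 active = viability at or below 10% of carrier control in both of two separate runs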;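 note: compound exposure lasted between 18 and 24 h rather than exactly 24 h; 100% = carrier-treated control wells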); details: SK-BR-3 viability, CellTiter-Glo luminescence, at 10 µM, stronger effect = lower value
[4] = HUVEC growth inhibition – cell-based, human, primary screen (AID 575;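 active = viability at or below 30% in both replicate assays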;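 note: 100% = median of untreated cell wells with 0.1% DMSO on each plate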); details: HUVEC proliferation, CellTiter-Glo luminescence, 72 h; at 10 µM; stronger effect = lower value
In short: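 Timing: 72 h treatment at 37 °C; material: HUVEC primary cells; technique: CellTiter-Glo luminescence measuring cellular ATP; controls: vehicle and MePR control wells; measure: percent of median DMSO-control luminescence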

[5] = H69AR cell proliferation blockers – human, duplicate replicates, primary screen (AID 580); details: H69AR lung tumor cells viability, ATP luminescence, 72 h; at 10 µM; stronger effect = lower value;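 note: 100% = mean luminescence of untreated wells and 0% = no signal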
[6] = MRP1 drug-resistance reversers in H69AR cells – cell-based, doxorubicin co-treatment, pilot screen (AID 601;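 active = viability loss from added drug above about 55%, and viability with drug at most 40%, in both replicates, limit read from the data, passing the limit was not always enough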); details: CellTiter-Glo, 72 h, at 10 µM; for differential viability (reversal): stronger effect = higher value
[7] = yeast transport mutant growth inhibition pilot in 384-well plates, post-Golgi transport modulator project (AID 636; in the data active = inhibition above about 31%); details: absorbance 615 nm, about 18 h, stronger effect = higher value
[8] = growth suppression of yeast trafficking mutant, preliminary HTS, modulators of trafficking downstream of Golgi apparatus project, 1536-format plate, OD 615 nm (AID 637; in the data active = inhibition above about 30%); details: yeast transport mutant growth, absorbance 615 nm, 18 h; stronger effect = higher value
[9] = H69AR cells + 2 uM doxorubicin, measured here: viability with 2 uM doxorubicin, stronger effect = lower value
[10] = H69AR cells, compound alone cytotoxicity

| Structure (SMILES) | viability [1] [%] | Her2 level [2] | viability [3] | viability [4] | viability [5] | differential viability (reversal) ([6]; H69AR cells + 2 uM doxorubicin) | viability [6, 9] [%] | viability [6, 10] [%] | inhibition [7] | inhibition [8] |
| --- | --- | --- | --- | --- | --- | --- | --- | --- | --- | --- |
| CC[N+](C)(C)Cc1ccccc1Br | 102 | 92% (inactive) | 102% (inactive) | 107% (inactive) | 98.8% (inactive) | -4.18% (inactive) | 103 | 98.8 | – | – |
| CCC(=O)O[C@]1(C(=O)CCl)[C@@H](C)C[C@H]2[C@@H]3CCC4=CC(=O)C=C[C@]4(C)[C@@]3(F)[C@@H](O)C[C@@]21C | 122 | 86.5% (inactive) | 122% (inactive) | 84.9% (inactive) | 87.3% (inactive) | -13.3% (inactive) | 101 | 87.3 | – | – |
| CC(C)CCNC(=O)[C@H](CC(C)C)NC(=O)[C@H]1O[C@@H]1C(=O)O | 104 | 112% (inactive) | 104% (inactive) | 95.9% (inactive) | 100% (inactive) | 5.67% (inactive) | 94.5 | 100 | – | – |
| CC(C[N+](C)(C)C)OC(N)=O (stereo not drawn) | 101 | 114% (inactive) | 101% (inactive) | 97.5% (inactive) | 99.4% (inactive) | 1.13% (inactive) | 98.3 | 99.4 | – | – |
| CC1(C)O[C@@H]2C[C@H]3[C@@H]4CCC5=CC(=O)C=C[C@]5(C)[C@@]4(F)[C@@H](O)C[C@]3(C)[C@]2(C(=O)CO)O1 | 90.5 | 128% (inactive) | 90.5% (inactive) | 103% (inactive) | 92.8% (inactive) | -10.5% (inactive) | 103 | 92.8 | – | – |
| CC[N+](C)(CC)CCOC(=O)C(O)(c1ccccc1)C1CCCCC1 (stereo not drawn) | 91.5 | 97.5% (inactive) | 91.5% (inactive) | 98.9% (inactive) | 110% (inactive) | 12.8% (inactive) | 97 | 110 | – | – |
| O=C(CCCN1CC=C(n2c(=O)[nH]c3ccccc32)CC1)c1ccc(F)cc1 | 77 | 103% (inactive) | 77% (inactive) | 98.4% (inactive) | 86.2% (inactive) | 11.1% (inactive) | 75.1 | 86.2 | – | – |
| O=C(O)CCC(=O)Nc1ccc(S(=O)(=O)Nc2nccs2)cc1 | 122 | 98.5% (inactive) | 122% (inactive) | 75.4% (inactive) | 94.4% (inactive) | -2.46% (inactive) | 96.9 | 94.4 | – | – |
| COc1ccc(C2CNC(=O)C2)cc1OC1CCCC1 (stereo not drawn) | 115 | 121% (inactive) | 115% (inactive) | 114% (inactive) | 109% (inactive) | 18.8% (inactive) | 90.6 | 109 | – | – |
| CCN(CC)CCNC(=O)c1cc(S(C)(=O)=O)ccc1OC | 114 | 95% (inactive) | 114% (inactive) | 102% (inactive) | 111% (inactive) | 14.5% (inactive) | 96.1 | 111 | – | – |
| CN1CCC(=C2c3ccccc3CC(=O)c3sccc32)CC1 | 96 | 87% (inactive) | 96% (inactive) | 76.4% (inactive) | 91.4% (inactive) | 11.8% (inactive) | 79.6 | 91.4 | – | – |
| C[C@@H]1C[C@H]2[C@@H]3CCC4=CC(=O)C=C[C@]4(C)[C@@]3(F)[C@@H](O)C[C@]2(C)[C@H]1C(=O)CO | 84 | 150% (inactive) | 84% (inactive) | 102% (inactive) | 91.2% (inactive) | -10.7% (inactive) | 102 | 91.2 | – | – |
| CC(C)C[C@H](NC(=O)[C@@H]1O[C@H]1C(=O)O)C(=O)NCCCCN=C(N)N | 100 | 104% (inactive) | 100% (inactive) | 86% (inactive) | 100% (inactive) | -2.29% (inactive) | 103 | 100 | – | – |
| NS(=O)(=O)c1cc2c(cc1Cl)NC(C1C[C@H]3C=C[C@@H]1C3)NS2(=O)=O (stereo partly drawn) | 110 | 130% (inactive) | 110% (inactive) | 88.3% (inactive) | 92.7% (inactive) | -10.8% (inactive) | 104 | 92.7 | – | – |
| c1ccc2c(CC3=NCCN3)cccc2c1 | 101 | 99.5% (inactive) | 101% (inactive) | 91.7% (inactive) | 93.8% (inactive) | 14.9% (inactive) | 78.9 | 93.8 | – | – |
| CCCCC1C(=O)N(c2ccccc2)N(c2ccccc2)C1=O | 99 | 90.5% (inactive) | 99% (inactive) | 99.1% (inactive) | 98.5% (inactive) | 7.41% (inactive) | 91.1 | 98.5 | – | – |
| CC1CCc2cc(F)cc3c(=O)c(C(=O)O)cn1c23 (stereo not drawn) | 104 | 100% (inactive) | 104% (inactive) | 98.5% (inactive) | 104% (inactive) | 4.35% (inactive) | 99.2 | 104 | – | – |
| CCS(=O)(=O)CCn1c([N+](=O)[O-])cnc1C | 89.5 | 122% (inactive) | 89.5% (inactive) | 105% (inactive) | 100% (inactive) | 9.26% (inactive) | 90.9 | 100 | – | – |
| COc1ccccc1OCC(O)COC(N)=O (stereo not drawn) | 93.5 | 96% (inactive) | 93.5% (inactive) | 90.5% (inactive) | 99.9% (inactive) | 7.94% (inactive) | 92 | 99.9 | – | – |
| CCOc1ccc2nc(S(N)(=O)=O)sc2c1 | 127 | 92% (inactive) | 127% (inactive) | 59% (inactive) | 67.6% (inactive) | 7.23% (inactive) | 60.4 | 67.6 | – | – |
| N[C@@H](Cc1cc(I)c(Oc2ccc(O)c(I)c2)c(I)c1)C(=O)O | 100 | 87% (inactive) | 100% (inactive) | 86.9% (inactive) | 97.6% (inactive) | 6.87% (inactive) | 90.8 | 97.6 | – | – |
| COc1ccc(C)cc1S(=O)(=O)Nc1cccnc1 | 90.5 | 84.5% (inactive) | 90.5% (inactive) | 91.2% (inactive) | 88.4% (inactive) | 1.54% (inactive) | 86.9 | 88.4 | -4.19% (inactive) | 0.16% (inactive) |
